Source: ChEMBL document CHEMBL1141444, “Sorbifolivaltrates A-D, diene valepotriates from Valeriana sorbifolia(1)” (J Nat Prod, 2007)

Assay: Cytotoxicity against human PC3M cells by MTT assay
Type: functional, cell-based
Conditions: PC-3M
How it was run: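 Human metastatic prostate PC-3M cells seeded at 2000/well, recovered overnight; serial drug dilutions in medium added in quadruplicate, DMSO as negative and doxorubicin as positive control. Incubated about 40 h at 37 °C, 5% CO2, then MTT 0.4 mg/mL for 4 h; medium removed, DMSO added, absorbance read at 650 nm. Percent inhibition plotted to derive IC50.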

Compound	IC50 [µM]
CC(C)CC(=O)OCC1=CO[C@@H](OC(=O)CC(C)(C)O)[C@H]2C1=C[C@H](OC(=O)CC(C)C)[C@]2(O)COC(=O)CC(C)C	8.9
COc1cccc2c1C(=O)c1c(O)c3c(c(O)c1C2=O)C[C@@](O)(C(=O)CO)C[C@@H]3O[C@H]1C[C@H](N)[C@H](O)[C@H](C)O1 [DOXORUBICIN]	1.26
CC(C)=CC(=O)O[C@@H]1OC=C(COC(=O)CC(C)C)C2=C[C@H](OC(=O)CC(C)C)[C@]3(CO3)[C@H]21	2.6
CC(=O)OCC1=CO[C@@H](OC(=O)C=C(C)C)[C@H]2C1=C[C@H](OC(=O)CC(C)C)[C@]2(O)COC(=O)CC(C)C	8.9
CC(=O)O[C@H]1C=C2C(COC(=O)CC(C)C)=CO[C@@H](OC(=O)CC(C)C)[C@@H]2[C@@]12CO2	3.1
CC(=O)OCC1=CO[C@@H](OC(=O)C=C(C)C)[C@H]2C1=C[C@H](OC(=O)CC(C)C)[C@]21CO1	20
CC(=O)OCC1=CO[C@@H](OC(=O)CC(C)(C)O)[C@H]2C1=C[C@H](OC(=O)CC(C)C)[C@]2(O)COC(=O)CC(C)C	11.1
CC(=O)OCC1=CO[C@@H](OC(=O)CC(C)C)[C@H]2C1=C[C@H](OC(=O)CC(C)C)[C@]21CO1 [VALTRATE]	1.7
CCC(C)CC(=O)O[C@H]1C=C2C(COC(C)=O)=CO[C@@H](OC(=O)C=C(C)C)[C@@H]2[C@@]12CO2 (stereo not given in full)	12.2
CCC(C)CC(=O)O[C@H]1C=C2C(COC(C)=O)=CO[C@@H](OC(=O)C=C(C)C)[C@@H]2[C@@]1(O)COC(=O)CC(C)C (stereo not given in full)	7.3
